Active and inactive are the calls of the source. The calls are words filed in the database; no cut-off is given here.
Key:
[1] = Drug level in mouse plasma at 30 mg/kg, po after 1 hr; format: ADME, organism-based; set-up: dose 30 mg/kg, route oral
[2] = Ratio of drug level in mouse brain to plasma at 30 mg/kg, po after 1 hr; format: ADME, organism-based; set-up: dose 30 mg/kg, route oral
Brain [3] = test: Drug level in mouse brain at 30 mg/kg, po after 1 hr; format: ADME, organism-based; set-up: dose 30 mg/kg, route oral; conditions: in vivo
[4] = biological target: Cannabinoid receptor 2 (Homo sapiens) (UniProt P34972); test: Inhibition of CB2 receptor at 10 uM
Sequence of Cannabinoid receptor 2 (Homo sapiens) (P34972 whole entry): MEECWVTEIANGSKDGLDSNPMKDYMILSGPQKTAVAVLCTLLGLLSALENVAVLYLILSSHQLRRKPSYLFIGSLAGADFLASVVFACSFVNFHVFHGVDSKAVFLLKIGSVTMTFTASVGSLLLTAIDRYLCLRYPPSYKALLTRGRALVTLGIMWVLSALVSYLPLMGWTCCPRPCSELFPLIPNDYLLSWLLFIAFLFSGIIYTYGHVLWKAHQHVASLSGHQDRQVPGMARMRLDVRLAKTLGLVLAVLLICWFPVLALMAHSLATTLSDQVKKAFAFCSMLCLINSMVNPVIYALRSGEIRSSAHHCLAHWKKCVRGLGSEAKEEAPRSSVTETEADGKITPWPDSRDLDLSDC

[5] = Ratio of drug level in brain to plasma of mouse at 3 mg/kg, sc after 30 mins; format: ADME, organism-based; set-up: dose 3 mg/kg, route subcutaneous
How it was run: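 Mice dosed subcutaneously at 3 mg/kg; brain and plasma sampled 30 min after dosing. Brain level measured as nmol/g tissue alongside plasma concentration; value is the brain-to-plasma (b/p) ratio of these two levels.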

[6] = biological target: Kappa-type opioid receptor (Homo sapiens, UniProt P41145); test: Displacement of [3H]U69593 from human kappa opioid receptor expressed in CHO cells; format: cell-based
Sequence of Kappa-type opioid receptor (P41145 whole entry): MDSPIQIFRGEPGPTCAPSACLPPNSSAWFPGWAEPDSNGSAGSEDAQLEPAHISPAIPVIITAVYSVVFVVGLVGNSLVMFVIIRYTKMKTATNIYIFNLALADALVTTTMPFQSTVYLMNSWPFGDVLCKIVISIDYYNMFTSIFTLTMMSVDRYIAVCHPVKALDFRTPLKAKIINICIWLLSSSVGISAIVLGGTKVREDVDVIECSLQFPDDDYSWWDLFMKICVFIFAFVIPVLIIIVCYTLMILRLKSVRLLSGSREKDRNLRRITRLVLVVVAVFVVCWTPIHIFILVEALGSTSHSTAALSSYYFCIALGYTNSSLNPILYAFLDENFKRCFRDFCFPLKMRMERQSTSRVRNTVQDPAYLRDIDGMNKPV
How it was run: (§1)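 Radioligand displacement in CHO cells stably expressing cloned human opioid receptors: [3H]diprenorphin for mu and [3H]U69593 for kappa. IC50 values were reported.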

[7] = biological target: T1, Alpha-1D adrenergic receptor (Homo sapiens) (UniProt P25100); test: Inhibition of adrenergic Alpha-1D receptor at 10 uM
T1 sequence (whole entry): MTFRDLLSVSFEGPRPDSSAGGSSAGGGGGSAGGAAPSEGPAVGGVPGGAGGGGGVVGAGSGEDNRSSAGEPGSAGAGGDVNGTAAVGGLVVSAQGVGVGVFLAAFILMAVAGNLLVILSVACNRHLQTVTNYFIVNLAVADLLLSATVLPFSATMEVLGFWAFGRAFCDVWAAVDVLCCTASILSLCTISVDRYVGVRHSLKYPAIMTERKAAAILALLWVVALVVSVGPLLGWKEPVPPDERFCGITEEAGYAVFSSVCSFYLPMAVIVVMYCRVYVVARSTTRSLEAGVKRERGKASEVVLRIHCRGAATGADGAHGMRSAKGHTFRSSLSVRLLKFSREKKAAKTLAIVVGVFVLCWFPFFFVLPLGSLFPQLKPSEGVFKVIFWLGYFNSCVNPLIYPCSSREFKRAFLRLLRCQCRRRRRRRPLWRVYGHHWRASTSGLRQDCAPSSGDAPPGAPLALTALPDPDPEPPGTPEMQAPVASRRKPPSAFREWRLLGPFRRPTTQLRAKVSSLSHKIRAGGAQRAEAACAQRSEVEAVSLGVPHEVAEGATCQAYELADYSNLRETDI

[8] = Clearance in dog at 3 mg/kg, po and 1 mg/kg, iv; format: ADME, organism-based, Canis lupus familiaris; conditions: in vivo
Rattus norvegicus = test: Antihyperalgesic activity in rat assessed as inhibition of carrageenan-induced hyperalgesia at 30 mg/kg, sc after 1 hr; format: functional, organism-based; set-up: dose 30 mg/kg
How it was run: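 Rats received carrageenin (0.15 ml, 3%) by intraplantar injection 3 h before testing. Compound was given sc, and testing followed 1 h later. Responses to a noxious mechanical stimulus were scored, with significance set at P < 0.05.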

[9] = biological target: Voltage-gated inwardly rectifying potassium channel KCNH2 (Homo sapiens, UniProt Q12809); test: Displacement of [35S]MK499 from human ERG expressed in HEK293 cells
Sequence of Voltage-gated inwardly rectifying potassium channel KCNH2 (Q12809 whole entry): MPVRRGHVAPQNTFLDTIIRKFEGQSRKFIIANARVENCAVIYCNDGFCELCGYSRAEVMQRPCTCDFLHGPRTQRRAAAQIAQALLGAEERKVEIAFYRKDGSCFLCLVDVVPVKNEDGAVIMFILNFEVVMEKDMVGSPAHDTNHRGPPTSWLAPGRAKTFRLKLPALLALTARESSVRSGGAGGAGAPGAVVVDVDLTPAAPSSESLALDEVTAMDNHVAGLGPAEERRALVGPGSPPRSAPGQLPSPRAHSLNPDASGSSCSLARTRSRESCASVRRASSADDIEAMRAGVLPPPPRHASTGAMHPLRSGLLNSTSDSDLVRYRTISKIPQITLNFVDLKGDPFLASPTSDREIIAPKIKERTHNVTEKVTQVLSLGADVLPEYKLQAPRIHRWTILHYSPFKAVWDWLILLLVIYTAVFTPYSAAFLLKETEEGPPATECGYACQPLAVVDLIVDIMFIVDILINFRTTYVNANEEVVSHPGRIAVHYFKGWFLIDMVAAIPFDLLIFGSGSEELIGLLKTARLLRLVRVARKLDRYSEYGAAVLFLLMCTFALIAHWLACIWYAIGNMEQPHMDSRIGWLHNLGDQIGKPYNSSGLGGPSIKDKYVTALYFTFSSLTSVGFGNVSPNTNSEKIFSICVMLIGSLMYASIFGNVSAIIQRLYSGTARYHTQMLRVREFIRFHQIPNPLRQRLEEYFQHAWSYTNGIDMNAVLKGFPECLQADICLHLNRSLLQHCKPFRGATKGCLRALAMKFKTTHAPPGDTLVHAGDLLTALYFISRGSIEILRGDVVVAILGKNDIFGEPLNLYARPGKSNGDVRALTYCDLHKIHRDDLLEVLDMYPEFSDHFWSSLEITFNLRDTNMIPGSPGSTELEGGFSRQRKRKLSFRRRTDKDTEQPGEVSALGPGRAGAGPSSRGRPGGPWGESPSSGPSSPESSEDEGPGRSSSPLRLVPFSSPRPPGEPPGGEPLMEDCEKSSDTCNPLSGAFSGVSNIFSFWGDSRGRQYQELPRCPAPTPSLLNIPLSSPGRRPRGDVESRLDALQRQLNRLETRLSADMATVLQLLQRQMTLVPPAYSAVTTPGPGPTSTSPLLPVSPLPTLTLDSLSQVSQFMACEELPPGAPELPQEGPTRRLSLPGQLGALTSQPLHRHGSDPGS

[10] = Half life in monkey at 3 mg/kg, po and 1 mg/kg, iv; format: ADME, organism-based, Macaca mulatta; conditions: rhesus monkey, in vivo
[11] = Plasma concentration in mouse at 3 mg/kg, sc after 30 mins; format: ADME, organism-based; set-up: dose 3 mg/kg, route subcutaneous
Mu-type opioid receptor = Mu-type opioid receptor (Homo sapiens, UniProt P35372); test: Displacement of [3H]diprenorphin from human mu opioid receptor expressed in CHO cells; format: cell-based; how it was run: as §1
Sequence of Mu-type opioid receptor (P35372 whole entry): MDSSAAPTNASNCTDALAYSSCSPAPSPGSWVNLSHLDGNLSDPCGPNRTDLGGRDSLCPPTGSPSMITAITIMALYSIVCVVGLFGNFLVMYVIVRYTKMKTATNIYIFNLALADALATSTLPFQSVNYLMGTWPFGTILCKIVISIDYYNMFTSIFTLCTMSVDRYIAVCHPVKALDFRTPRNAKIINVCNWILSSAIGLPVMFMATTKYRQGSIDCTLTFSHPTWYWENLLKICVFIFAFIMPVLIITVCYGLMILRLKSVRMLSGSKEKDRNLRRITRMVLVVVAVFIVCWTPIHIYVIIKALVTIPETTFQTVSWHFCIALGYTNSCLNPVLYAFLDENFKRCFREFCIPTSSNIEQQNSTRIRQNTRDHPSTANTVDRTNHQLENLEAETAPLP

[12] = Half life in rat at 3 mg/kg, po and 1 mg/kg, iv; format: ADME, organism-based; conditions: in vivo
Nociceptin receptor [13] = biological target: T2, Nociceptin receptor (Homo sapiens, UniProt P41146); test: Antagonist activity against ORL1 receptor by [S35]GTPgammaS binding; format: functional
T2 sequence (P41146 whole entry): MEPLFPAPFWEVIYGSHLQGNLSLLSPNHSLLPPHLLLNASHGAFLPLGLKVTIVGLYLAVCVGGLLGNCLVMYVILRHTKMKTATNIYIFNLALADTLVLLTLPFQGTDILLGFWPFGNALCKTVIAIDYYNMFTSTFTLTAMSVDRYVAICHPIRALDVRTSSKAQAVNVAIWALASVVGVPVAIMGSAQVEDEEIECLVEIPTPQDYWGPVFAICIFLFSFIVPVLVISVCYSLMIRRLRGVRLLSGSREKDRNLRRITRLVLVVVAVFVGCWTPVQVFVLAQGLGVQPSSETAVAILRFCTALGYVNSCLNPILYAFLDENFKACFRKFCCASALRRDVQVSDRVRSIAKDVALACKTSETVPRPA

[14] = Inhibition of adrenergic alpha1 receptor at 10 uM
[15] = Metabolic stability in human liver microsomes assessed as parent compound remaining at 1 uM after 30 mins; format: ADME, Microsome; conditions: read-out: Stability
[16] = Clearance in rat at 3 mg/kg, po and 1 mg/kg, iv; format: ADME, organism-based; conditions: in vivo
[17] = Oral bioavailability in dog at 3 mg/kg; format: ADME, organism-based, Canis lupus familiaris; conditions: in vivo
[18] = Cmax in dog at 10 mg/kg, iv; format: ADME, organism-based, Canis lupus familiaris; set-up: dose 10 mg/kg, route intravenous; conditions: in vivo
[19] = biological target: Histamine H3 receptor (Homo sapiens) (UniProt Q9Y5N1); test: Inhibition of histamine H3 receptor at 10 uM
Sequence of Histamine H3 receptor (Homo sapiens) (Q9Y5N1 whole entry): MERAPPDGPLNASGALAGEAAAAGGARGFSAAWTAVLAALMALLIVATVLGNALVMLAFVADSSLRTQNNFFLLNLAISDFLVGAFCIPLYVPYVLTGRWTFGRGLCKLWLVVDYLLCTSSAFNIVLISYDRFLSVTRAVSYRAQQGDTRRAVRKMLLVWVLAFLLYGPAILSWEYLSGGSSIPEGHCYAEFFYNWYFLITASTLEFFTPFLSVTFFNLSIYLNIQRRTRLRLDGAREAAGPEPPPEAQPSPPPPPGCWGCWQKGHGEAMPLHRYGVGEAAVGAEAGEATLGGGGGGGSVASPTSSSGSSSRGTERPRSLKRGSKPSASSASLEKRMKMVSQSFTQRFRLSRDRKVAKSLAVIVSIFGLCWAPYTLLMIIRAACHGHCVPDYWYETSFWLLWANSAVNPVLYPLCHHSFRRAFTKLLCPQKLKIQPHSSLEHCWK

[20] = biological target: Delta-type opioid receptor (Homo sapiens, UniProt P41143); test: Displacement of [3H]naltrindole from human delta opioid receptor expressed in CHO cells
Sequence of Delta-type opioid receptor (P41143 whole entry): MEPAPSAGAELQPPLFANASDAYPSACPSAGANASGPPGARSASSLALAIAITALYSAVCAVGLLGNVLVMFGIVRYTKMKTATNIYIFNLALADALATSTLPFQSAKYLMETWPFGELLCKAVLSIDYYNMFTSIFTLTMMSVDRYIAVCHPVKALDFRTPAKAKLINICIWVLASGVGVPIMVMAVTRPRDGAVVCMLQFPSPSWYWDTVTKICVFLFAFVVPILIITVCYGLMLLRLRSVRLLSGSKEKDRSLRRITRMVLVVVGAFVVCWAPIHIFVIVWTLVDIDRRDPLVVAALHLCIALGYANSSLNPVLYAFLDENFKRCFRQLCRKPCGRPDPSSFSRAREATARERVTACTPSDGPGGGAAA

[21] = Oral bioavailability in rat at 3 mg/kg; format: ADME, organism-based; conditions: in vivo
[22] = Half life in dog at 3 mg/kg, po and 1 mg/kg, iv; format: ADME, organism-based, Canis lupus familiaris; conditions: in vivo
Brain [23] = test: Drug level in mouse brain at 3 mg/kg, sc after 30 mins; format: ADME, organism-based; set-up: dose 3 mg/kg, route subcutaneous; conditions: in vivo, 0.5 h
[24] = Clearance in monkey at 3 mg/kg, po and 1 mg/kg, iv; format: ADME, organism-based, Macaca mulatta; conditions: rhesus monkey, in vivo
[25] = Distribution coefficient, log D at pH 7.4 by shake flask method; format: physicochemical; conditions: octanol/water
[26] = biological target: T3, High affinity choline transporter 1 (Homo sapiens) (UniProt Q9GZV3); test: Inhibition of choline transporter at 10 uM
T3 sequence (whole entry): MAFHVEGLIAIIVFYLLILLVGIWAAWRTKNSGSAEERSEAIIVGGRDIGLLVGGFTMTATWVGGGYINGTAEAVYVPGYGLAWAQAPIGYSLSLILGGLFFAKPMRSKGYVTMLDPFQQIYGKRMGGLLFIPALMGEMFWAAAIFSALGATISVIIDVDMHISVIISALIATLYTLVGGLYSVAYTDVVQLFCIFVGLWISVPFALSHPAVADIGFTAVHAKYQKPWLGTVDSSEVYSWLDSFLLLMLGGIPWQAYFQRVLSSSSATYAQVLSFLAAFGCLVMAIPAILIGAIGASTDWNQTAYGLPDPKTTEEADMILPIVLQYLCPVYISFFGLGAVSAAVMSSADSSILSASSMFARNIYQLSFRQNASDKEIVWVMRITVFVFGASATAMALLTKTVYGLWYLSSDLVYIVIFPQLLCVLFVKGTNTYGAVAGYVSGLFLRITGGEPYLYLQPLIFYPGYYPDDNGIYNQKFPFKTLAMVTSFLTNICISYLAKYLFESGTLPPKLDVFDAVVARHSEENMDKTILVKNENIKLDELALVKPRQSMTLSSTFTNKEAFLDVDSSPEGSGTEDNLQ

Canis familiaris = test: Toxic effect in anesthetized dog assessed as incidence of cardiovascular events at 10 mg/kg, iv; format: toxicity, organism-based, Canis lupus familiaris; set-up: dose 10 mg/kg, route intravenous; conditions: in vivo
[27] = Oral bioavailability in monkey at 3 mg/kg; format: ADME, organism-based, Macaca mulatta; conditions: rhesus monkey, in vivo
Nociceptin receptor [28] = biological target: T2, Nociceptin receptor; test: Displacement of [125I]Tyr14-NC/OFQ from ORL1 receptor

CCN1CCN(c2cc3[nH]c(S[C@]4(C)CC[C@@H](N(C)C(C)=O)CC4)nc3cc2Cl)CC1
concentration at 1 h [1]: 4.56 µM | Kp at 1 h [2]: 0.09 | Drug uptake (Brain [3]): 0.38 nmol/g

CCN1CCN(c2cc3[nH]c(C(=O)[C@]4(C)CC[C@@](C)(O)CC4)nc3cc2Cl)CC1
inhibition [4]: 73% | Kp at 0.5 h [5]: 2.02 | IC50 [6]: 1400 nM | inhibition [7]: 74% | clearance [8]: 34 mL/min/kg | Activity (Rattus norvegicus): Active | IC50 [9]: 20000 nM | half-life [10]: 4 h | concentration at 0.5 h [11]: 1.08 µM | IC50 (Mu-type opioid receptor): > 10000 nM | half-life [12]: 0.62 h | IC50 (Nociceptin receptor [13]): 1.3 nM | inhibition [14]: 72% | remaining at 0.5 h, 1 µM [15]: 82% | clearance [16]: 77 mL/min/kg | bioavailability [17]: 38% | Cmax [18]: 10.7 µM | inhibition [19]: 50% | IC50 [20]: > 10000 nM | bioavailability [21]: 15% | half-life [22]: 3.5 h | Drug uptake (Brain [23]): 2.21 nmol/g | clearance [24]: 22 mL/min/kg | logD [25]: 3.1 | inhibition [26]: 62% | Activity (Canis familiaris): Non-toxic | bioavailability [27]: 8%

CCN1CCN(c2cc3[nH]c(C(=O)[C@]4(C)CC[C@](C)(O)CC4)nc3cc2Cl)CC1
IC50 [9]: 3100 nM | IC50 (Nociceptin receptor [28]): 27 nM

CCN1CCN(c2cc3[nH]c(C(=O)[C@]4(C)CC[C@@H](NC(=O)OC)CC4)nc3cc2C)CC1
IC50 [9]: 3000 nM | IC50 (Nociceptin receptor [28]): 2 nM | IC50 (Nociceptin receptor [13]): 5.3 nM | remaining at 0.5 h, 1 µM [15]: 71% | logD [25]: 3.1

CCN1CCN(c2cc3[nH]c(S[C@]4(C)CC[C@@H](NC(=O)OC)CC4)nc3cc2Cl)CC1
concentration at 1 h [1]: 22.2 µM | Kp at 1 h [2]: 0.05 | Drug uptake (Brain [3]): 1.11 nmol/g

CCN1CCN(c2cc3[nH]c(C(=O)C4(C)CCC(=O)CC4)nc3cc2Cl)CC1
IC50 [9]: 8500 nM | IC50 (Nociceptin receptor [28]): 9.9 nM | IC50 (Nociceptin receptor [13]): 38 nM | logD [25]: 3

CCN1CCN(c2cc3[nH]c(C(=O)[C@]4(CC)CC[C@@](C)(O)CC4)nc3cc2Cl)CC1
IC50 (Nociceptin receptor [28]): 0.8 nM | IC50 (Nociceptin receptor [13]): 2.4 nM | remaining at 0.5 h, 1 µM [15]: 57% | logD [25]: 3.6

CCN1CCN(c2cc3[nH]c(C(=O)[C@]4(C)CC[C@@H](NC(=O)OC)CC4)nc3cc2Cl)CC1
IC50 [9]: 4900 nM | IC50 (Nociceptin receptor [28]): 5.7 nM | IC50 (Nociceptin receptor [13]): 7.5 nM | remaining at 0.5 h, 1 µM [15]: 74% | logD [25]: 3.7
